The list is not random: actives were taken first. Their share in the collection is about 2.8%.
m5-HT2A agonist: agonists of mouse serotonin 5-HT2A receptor (HTR2A); P35363; CHO-K1 mHTR2A beta-arrestin complementation, luminescence; percent of 30 µM serotonin response; activation, % at 7.6 µM; hit rate 0.66% among 360,000; AID 624169;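 active = activation above a run cutoff, the mean activation of all tested compounds plus 3 SD, cut at about 14% in these data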;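 also: 0% = plate median of compound wells and 100% = 30 µM serotonin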
Target sequence (P35363 whole entry, looked up): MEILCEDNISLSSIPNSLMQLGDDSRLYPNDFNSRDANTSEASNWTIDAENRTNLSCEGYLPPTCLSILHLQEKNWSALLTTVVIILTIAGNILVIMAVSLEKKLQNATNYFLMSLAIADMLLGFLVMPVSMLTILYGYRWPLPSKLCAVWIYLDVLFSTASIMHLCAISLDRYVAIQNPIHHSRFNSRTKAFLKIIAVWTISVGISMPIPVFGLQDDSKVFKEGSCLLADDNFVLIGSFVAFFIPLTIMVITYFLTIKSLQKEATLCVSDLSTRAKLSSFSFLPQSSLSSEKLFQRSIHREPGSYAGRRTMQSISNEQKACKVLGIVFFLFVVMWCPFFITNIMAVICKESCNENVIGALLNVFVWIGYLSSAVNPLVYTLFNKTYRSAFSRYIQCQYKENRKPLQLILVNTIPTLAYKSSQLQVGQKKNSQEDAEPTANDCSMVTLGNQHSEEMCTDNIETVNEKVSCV
MC4R antag cAMP: blocks human MC4R cAMP signaling; inhibition, % at 6.5 µM; P32245; MC4R-expressing cells, MTII-stimulated cAMP, LANCE TR-FRET; hit rate 0.48% among 360,000;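 active = inhibition above its plate's cutoff, the mean of tested wells on that plate plus 3 SD, cut at about 29% in these data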;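 also: 0% = Melanotan II alone and 100% = Melanotan II plus saturating MCL0020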
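System: U2OS cells stably expressing human melanocortin 4 receptor (MC4R). Reagent: Melanotan II challenge after compound preincubation. Doses: 6.5 µM. Times: 30-min compound, 1-h challenge, 1-h detection, room temperature. Measured by: TR-FRET with Eu-cAMP and labeled anti-cAMP, 671 nm. Replicates: singlicate.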
MC4R barr agon: agonists of human melanocortin 4 receptor (MC4R) beta-arrestin; activation, % at 8.9 µM; U2OS MC4R beta-arrestin complementation, luminescence; percent of melanotan II response, DMSO zero; hit rate 0.98% among 360,000; P32245;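 active = activation above a per-plate cutoff, the mean activation of sample wells on that plate plus 3 SD, cut at about 8% in these data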
EBI2 antag: antagonists of human EBI2 receptor | EBI2 beta-arrestin recruitment, luminescence, 7a,25-OHC stimulated | P32249 | inhibition, % at 5 µM | hit rate 0.81% among 360,000; in the data active = inhibition above about 38%;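 also: enzyme fragment complementation signal reports receptor beta-arrestin coupling in cells; 0% = agonist plus DMSO wells and 100% = wells without agonist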
* hit, by the source's call; nt = no result given.

SMILES	m5-HT2A agonist	MC4R antag cAMP	MC4R barr agon	EBI2 antag
C[C@@H]1CN([C@H](C)CO)C(=O)c2cc(C#CC(C)(C)O)cnc2O[C@@H]1CN(C)C(=O)C1CC1	-5	10	2	-5
Cc1cc(C(=O)N/N=C/c2cc(Cl)cc([N+](=O)[O-])c2O)c2ccccc2n1	-17	6	-1	54*
COc1ccccc1N1CCN(C(=O)c2ccc3[nH]c4c(c3c2)CC(C)CC4)CC1 (stereo not given)	-5	7	0	26
Cc1c(-c2ccnc3cc(C(=O)O)nn23)cnn1C	0	21	1	-8
CN1C[C@@H]2[C@@H]3C(=O)N(C)C(=O)[C@@H]3[C@](C)(C1=O)N2C(=O)c1ccccc1	3	6	-1	-8
CCc1ccc(N2C(=O)/C(=C/c3cccs3)N(CC(=O)OC)C2=S)cc1	-3	2	9.1*	8
Cc1ccnc(NC(=O)Nc2ccc3c(c2)N(C)C(=O)CS3)c1	-1	5	9.1*	13
Cc1cccc2cc(C#N)c(SCC(=O)N3CC(=O)Nc4ccccc43)nc12	-2	-9	-3	57*
COc1cc([N+](=O)[O-])cc(/C=N/NC(=O)C(C)Nc2cccc3ccccc23)c1O (stereo not given)	-20	16	-4	56*
CC(=O)c1ccc(NC(=O)c2cccc(NC(=O)c3ccccc3)c2)cc1	1	1	8.4*	8
COc1cc(/C=C/C(=O)NCCn2c(C)cc3ccccc32)cc(OC)c1OC	-3	13	0	9
Cc1cc(NC(=O)CSc2nc(C(C)C)nc3sc(C)c(C)c23)no1	2	-4	8.4*	-7
CCN(c1ccccc1)S(=O)(=O)c1cc(C(=O)Nc2cccc(Cl)c2)ccc1F	-5	2	-1	24
O=C(N/N=C/c1ccc2c(c1)OCO2)c1sc2cccc(Cl)c2c1Cl	1	3	8.3*	-1
Cc1ccc(-c2nn(-c3ccccc3)cc2CNCc2ccccc2)cc1	-3	0	9.5*	-3
COc1ccc(S(=O)(=O)N2CCC(C(=O)N[C@@H](C)C(=O)NCc3ccccn3)CC2)cc1	3	0	0	-5
NC(=O)C1(NC(=O)[C@@H]2CC3(CC(c4cccc(NC(=O)[C@@H]5CCC(=O)N5)c4)=NO3)CN2C(=O)Cc2ccc(Cl)cc2)CC1 (stereo not given in full)	-1	5	1	3
Cc1cc(-c2ccc(C(C)C)c(S(=O)(=O)N3CCN(c4ccccn4)CC3)c2)on1	2	-4	-3	19
CCOC(=O)/C(=C/c1ccc(OC(F)F)cc1)C1=Nn2c(nnc2-c2ccc(Cl)cc2)SC1	0	14	2	48*
O=C(CCc1nc2ccccc2c(=O)[nH]1)OCc1cccc(C(F)(F)F)c1	1	5	4	9
Nc1ccccc1SCc1c(Cl)cccc1Cl	-1	-4	8.5*	-1
Cc1ccc(-c2nn(-c3ccccc3)cc2/C=N/n2c(-c3ccncc3)n[nH]c2=S)cc1	3	10	-2	8
COc1ccc(S(=O)(=O)NC(=O)C2(C)CCN2C(=O)CCC2CCCC2)cc1OC (stereo not given)	-1	3	-1	3
COc1ccc2cc(C#N)c(SCC(=O)N3CC(=O)Nc4ccccc43)nc2c1	-3	-2	0	74*
CCSc1nc2ccccc2n1C(=O)/C=C/c1ccc(OC)c(OC)c1	2	-7	-1	33
SMILES	m5-HT2A agonist	MC4R antag cAMP	MC4R barr agon	EBI2 antag
CC(C)(C)c1cc(NC(=O)Nc2ccccc2OC(F)(F)F)no1	10	15	8.7*	13
CCCc1cc(-c2nc(N)ncc2-c2ccc3c(c2)OCCCO3)c(O)cc1OC	1	13	4	78*
C=CCNc1ncnc2c1ncn2[C@H]1CN(CCN2CCOCC2)C[C@@H](CO)O1	2	16	3	-7
Cc1ccc(Cl)c(OCC(=O)Nc2ccc3c(c2)OCCO3)c1	2	11	9.0*	7
CC(=O)Nc1cc(-c2ccc(CO)cc2)cn2c(-c3ccc(F)c(Cl)c3)cnc12	2	15	9.1*	33
N#Cc1ccc(OCC(=O)NCC2COc3ccccc3O2)cc1 (stereo not given)	-4	-2	-1	15
Cc1cccc(C)c1-n1nnnc1SCSc1nnnn1-c1c(C)cccc1C	-3	1	8.7*	27
COc1ccc(OCC(=O)Nc2ccc(N3CCN(C(=O)c4ccco4)CC3)cc2)cc1	3	14	0	12
CN(Cc1ccccc1)C(=O)c1csc(COCCO)n1	2	1	-1	-5
Cc1ccc(O)c(C(=O)CC(=O)c2ccc(C(C)(C)C)cc2)c1	3	2	12*	2
CNC[C@@H](Cc1ccccc1)NC[C@@H](CC1CCCCC1)NCCCc1ccccc1	0	1	12*	-27
COc1cccc(NC(=O)N2CCN(c3cccc(C)c3C)CC2)c1	-5	3	-2	78*
CCC(O)(CC)C(=O)N/N=C/c1cc(Br)cc(Br)c1O	-24	1	3	64*
Cc1nonc1CC(=O)N1CCCC(C(=O)c2cccc(C(F)(F)F)c2)C1 (stereo not given)	6	-7	2	-2
COc1ccccc1N1CCN(C(=O)c2ccc3ncsc3c2)CC1	-2	-2	0	40
NC(=O)c1ccsc1NC(=O)c1ccc(S(=O)(=O)N2CCCc3ccccc32)cc1	4	6	8.5*	2
CCOC(=O)C1CCN(Cc2ccc(O)c3ncccc23)CC1	-3	-2	-2	45*
CC(=O)Nc1ccc(Nc2nc(C(F)(F)F)nc3c2nnn3Cc2ccccc2Cl)cc1	1	22	8.9*	13
Cc1cc(NC(=O)c2ccc(Br)c([N+](=O)[O-])c2)no1	-2	19	9.3*	-21
CC1Cc2[nH]c(=S)[nH]c(=O)c2C(c2ccc(F)cc2)O1 (stereo not given)	-1	nt	nt	0
CC(C)(C)c1ccc2cc(F)cc(F)c2n1	0	nt	nt	-6
COc1ccc(CNC(=O)N2CCc3nc(Nc4cc(OC)c(OC)c(OC)c4)ncc3C2)cc1	0	-1	-2	4
Cc1cccc(NS(=O)(=O)c2ccc3nc(-c4ccccc4)[nH]c3c2)c1C	3	-1	9.0*	-7
O=C(COC(=O)c1cccc2ccccc12)Nc1ncc(C(F)(F)F)cc1Cl	6	-3	8.7*	2
COc1ccccc1C(=O)NCCC(=O)NCC(C)(C)N1CCOCC1	17*	9	0	-15
COc1cc([N+](=O)[O-])ccc1NC(=O)C[n+]1ccccc1C	-1	-4	0	5
Cc1cccc(S(=O)(=O)NC(=O)C2(C)CCN2C(=O)C2(c3ccc(Cl)cc3)CCC2)c1 (stereo not given)	3	1	-1	-16

High-throughput results as filed in PubChem BioAssay.
